Assay results taken from ChEMBL document CHEMBL6182837, “Discovery and biological evaluation of nitrofuranyl-pyrazolopyrimidine hybrid conjugates as potent antimicrobial agents targeting Staphylococcus aureus and methicillin-resistant S. aureus” (RSC Med Chem, 2025).
≈ marks a conversion by molar mass, not a printed value. Calls of active or inactive are those of the source. No cut-off for these calls is given here.

Tests used:
[1] = test system: Staphylococcus aureus; assay: Inhibition of biofilm formation of Staphylococcus aureus ATCC 29213 incubated for 27 hrs by absorbance based method; assay type: functional, organism-based
[2] = test system: Staphylococcus aureus; assay: Disruption of pre-formed biofilms of Staphylococcus aureus ATCC 29213 at 4 to 6 times MIC incubated for 24 hrs by absorbance based method relative to control; assay type: functional
[3] = test system: Staphylococcus aureus; assay: Antibacterial activity against Staphylococcus aureus SA-K2191 overexpressing MsrA by Alamar blue staining based analysis; assay type: functional
[4] = test system: RAW264.7; assay: Cytotoxicity against mouse RAW264.7 cells up to 200 ug/ml incubated for 48 to 72 hrs by absorbance based assay; assay type: toxicity, cell-based; details: time 48-72 hrs, dose < 200 µg/ml
In short: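 MTT read-out: macrophage cells plated at 1 × 10^4 cells per well in DMEM with 10% FBS, 37 °C, 5% CO2; treatment 48 h and 72 h; 2.5 mg ml−1 MTT 3 h, formazan dissolved in DMSO, OD 570 nm; doxorubicin 10 μM control.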

[5] = test system: Staphylococcus aureus; assay: Synergistic antibacterial activity against Staphylococcus aureus ATCC 29213 assessed as fractional inhibitory concentration index at 0.02 ug/ml incubated up to 24 hrs in presence of vancomycin by checkerboard analysis; assay type: functional; details: dose 0.02 µg/ml
In short: (§1)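 Checkerboard microdilution in cation-adjusted MHB, done per CLSI. The compound and partner antibiotic were dissolved in DMSO. The antibiotic was serially diluted across the plate and the compound was twofold serially diluted into the wells to make the combinations. Each well received 0.1 ml of inoculum, a 0.5 McFarland suspension (1.5 × 10^8 CFU ml−1) diluted 1:100 in MHB. Plates were incubated 24 h at 37 °C, then read with Alamar blue (0.04%). FIC index was calculated.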

[6] = test system: Staphylococcus aureus; assay: Additive antibacterial activity against Staphylococcus aureus ATCC 29213 assessed as fractional inhibitory concentration index at 0.02 ug/ml incubated up to 24 hrs in presence of ciprofloxacin by checkerboard analysis; assay type: functional; details: dose 0.02 µg/ml; in short: as §1
[7] = test system: Staphylococcus aureus; assay: Bacteriostatic activity against Staphylococcus aureus ATCC 29213 assessed as reduction in bacterial count at MIC incubated for 2 to 24 hrs by time-kill assay; assay type: functional; details: time 2-24 hrs
[8] = test system: Staphylococcus aureus; assay: Bacteriostatic activity against Staphylococcus aureus ATCC 29213 assessed as reduction in bacterial count incubated for 2 to 24 hrs by time-kill assay; assay type: functional, organism-based; details: time 2-24 hrs
[9] = test system: Staphylococcus aureus; assay: Bactericidal activity against methicillin-resistant Staphylococcus aureus ATCC 15187 assessed as reduction in bacterial count at 2 times MIC measured after 8 to 10 hrs by time-kill assay; assay type: functional, organism-based; details: time 8-10 hrs
[10] = test system: Staphylococcus aureus; assay: Induction of resistance development in methicillin-resistant Staphylococcus aureus ATCC 15187 at 0.5 MIC measured after […]; assay type: functional, organism-based; details: 0.5 M
In short: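 Bacteria serially passaged under sublethal drug exposure over 20 days, with MIC redetermined at each passage; vancomycin and norfloxacin as controls.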

[11] = test system: Staphylococcus aureus; assay: Induction of morphological disruption in methicillin-resistant Staphylococcus aureus ATCC 15187 incubated for 2 to 6 hrs by SEM analysis; assay type: functional, organism-based; details: time 2-6 hrs
In short: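 Bacteria incubated for 2 h and 6 h at 1×, 2× and 4× MIC, with vancomycin and daptomycin at 1× and 2× MIC and untreated cells; cell morphology imaged by scanning electron microscopy.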

[12] = test system: Staphylococcus aureus; assay: Disruption of cell membrane integrity in Staphylococcus aureus ATCC 29213 assessed as red fluorescence at 1 to 2 times MIC incubated for 2.5 hrs by DAPI/PI staining based fluorescence microscopy; assay type: functional, organism-based
In short: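 S. aureus treated at 1× and 2× MIC, stained with DAPI (all cells) and PI (damaged membranes), imaged by fluorescence microscopy; vancomycin 2× MIC positive control; untreated blank.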

[13] = test system: Staphylococcus aureus; assay: Induction of membrane permeabilization in Staphylococcus aureus ATCC 29213 at 1 to 8 times MIC measured after 80 mins by PI staining based analysis relative to control; assay type: functional; details: 1.333 h
In short: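 PI permeabilization of S. aureus at 1×, 2×, 4×, 8× MIC followed over time up to 80 min; vancomycin 4× and 8× MIC as drug control; untreated blank; percentage permeabilization.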

[14] = test system: Staphylococcus aureus; assay: Induction of membrane permeabilization in methicillin-resistant Staphylococcus aureus ATCC 15187 at 1 to 8 times MIC measured after 80 mins by PI staining based analysis relative to control; assay type: functional; details: 1.333 h
In short: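 Propidium iodide uptake measured over time in bacteria exposed to 1×, 2×, 4× and 8× MIC, with vancomycin 4× and 8× MIC and a blank control; percentage membrane permeabilization read up to 80 min.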

[15] = test system: Staphylococcus aureus; assay: Antibacterial activity against Staphylococcus aureus ATCC 29213 infected in mouse RAW264.7 cells assessed as bacterial eradication by colony counting method; assay type: functional, organism-based
In short: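 RAW 264.7 macrophages infected with S. aureus, then treated with compound at multiples of MIC non-toxic to the cells; intracellular bacterial load enumerated as CFU ml−1; vancomycin comparator; one-way ANOVA versus infection control.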

[16] = test system: Staphylococcus aureus; assay: Antibacterial activity against methicillin-resistant Staphylococcus aureus ATCC 15187 infected in mouse RAW264.7 cells assessed as bacterial eradication by colony counting method based microdilution method; assay type: functional, organism-based
In short: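 RAW 264.7 macrophages infected with MRSA, then treated at multiples of MIC non-toxic to the cells, with vancomycin control; intracellular bacterial load counted as CFU ml−1; compared with infection control by one-way ANOVA.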

[17] = Drug metabolism in mouse liver microsomes; assay type: ADME, Microsome; details: read-out: Drug metabolism
[18] = Efflux ratio of permeability across basal to apical side over apical to basal side in human Caco-2 cells; assay type: ADME, cell-based
[19] = C0 in male Balb/c mouse at 1 mg/kg, iv by LC-MS/MS analysis; assay type: ADME, organism-based; details: in vivo
In short: (§2)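 Balb/c mice dosed 1 mg kg−1 intravenously or 30 mg kg−1 orally (2.5 mg kg−1 oral also given); plasma PK parameters derived.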

[20] = AUC (0 to t) in male Balb/c mouse at 1 mg/kg, iv by LC-MS/MS analysis; assay type: ADME, organism-based; details: in vivo; in short: as §2
[21] = AUC (0 to infinity) in male Balb/c mouse at 1 mg/kg, iv by LC-MS/MS analysis; assay type: ADME, organism-based; details: in vivo; in short: as §2
[22] = Volume of distribution in male Balb/c mouse at 1 mg/kg, iv by LC-MS/MS analysis; assay type: ADME, organism-based; details: in vivo; in short: as §2
[23] = Terminal half life in male Balb/c mouse at 30 mg/kg, po by LC-MS/MS analysis; assay type: ADME, organism-based; details: in vivo, read-out: beta t1/2 (converted); in short: as §2
[24] = Tmax in male Balb/c mouse at 30 mg/kg, po by LC-MS/MS analysis; assay type: ADME, organism-based; details: in vivo; in short: as §2
[25] = AUC (0 to infinity) in male Balb/c mouse at 30 mg/kg, po by LC-MS/MS analysis; assay type: ADME, organism-based; details: in vivo; in short: as §2
[26] = Clearance in male Balb/c mouse at 30 mg/kg, po by LC-MS/MS analysis; assay type: ADME, organism-based; details: in vivo; in short: as §2
[27] = test system: Staphylococcus aureus; assay: Antibacterial activity against methicillin-resistant Staphylococcus aureus ATCC 15187 infected in male Balb/c/c mouse assessed as reduction in bacterial load in kidney at 50 to 100 mg/kg measured after 24 hrs by colony counting method; assay type: functional, organism-based; details: dose 50-100 mg/kg
In short: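 Mouse peritonitis model: 0.1 ml MRSA suspension (10^8 CFU ml−1) given intraperitoneally; treatment intraperitoneal at 50 or 100 mg kg−1 at 2 and 5 h post-infection, with saline and vancomycin (50 mg kg−1) controls; killed at 24 h; kidney and lung homogenates plated on Mueller–Hinton agar with 20 μg ml−1 ciprofloxacin, 24 h; CFU ml−1; unpaired t-test.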

CCCc1nn(C)c2c(Nc3ccc(O)cc3)nc(-c3ccc([N+](=O)[O-])o3)nc12
inhibition [1]: Dose-dependent-effect
Activity [2]: 30%
MIC [3]: 0.15 µg/mL (≈ 0.38 µM)
Activity [4]: Non-toxic
fractional inhibitory concentration index (FICI) [5]: 0.5
fractional inhibitory concentration index (FICI) [6]: 1
Activity [7]: <3 log10CFU
Activity [8]: Dose-dependent-effect
Activity [9]: Not active; Initial Killing Was Observed, But Exhibited Some Re-Growth After 8 To 10 Hrs
Activity [10]: inactive
Activity [11]: Active
Activity [12]: Active
Activity [13]: 60%
Activity [14]: 45%
Activity [15]: Dose-dependent-effect
Activity [16]: Dose-dependent-effect
metabolised [17]: 71%
efflux ratio [18]: 1.3
C0 [19]: 552 ng/mL
AUC(0-t) [20]: 90.8 ng·h/mL
AUC(0-inf) [21]: 94.8 ng·h/mL
Vd [22]: 1.69 L/kg
half-life [23]: 21 min
Tmax [24]: 30 min
AUC(0-inf) [25]: 3150 ng·h/mL
CL/F [26]: 159 mL/min/kg
Activity [27]: Active; Significantly Greater Effect Was Observed At 50 Mg/Kg Compared To Vancomycin
